From ChEMBL document CHEMBL3596093, “Synthesis and antimicrobial evaluation of 5-aryl-1,2,4-triazole-3-thione derivatives containing a rhodanine moiety” (2015)
Converted amounts (≈) assume the structure as drawn.

Legend:
Staphylococcus aureus [1] = experiment: Bactericidal activity against methicillin-resistant Staphylococcus aureus CCARM 3167 after 24 hrs by agar plate method; assay type: functional; settings: CCARM 3167, 24 h
In short: (§1)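 5 µL from each well without visible growth plated on fresh Mueller-Hinton agar, then 37 °C for a further 24 h. MBC is the lowest concentration giving no visible colonies. Run in triplicate.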

Staphylococcus aureus [2] = experiment: Bactericidal activity against quinolone-resistant Staphylococcus aureus CCARM 3505 after 24 hrs by agar plate method; assay type: functional; settings: CCARM 3505, 24 h; in short: as §1
Salmonella typhimurium = experiment: Antibacterial activity against Salmonella typhimurium 2421 after 24 hrs by two-fold serial dilution method; assay type: functional, Salmonella enterica subsp. enterica serovar Typhimurium; settings: Salmonella enterica, 2421, 24 h
In short: (§2)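 Strains grown to mid-log phase in Mueller-Hinton broth, then diluted 1000-fold in the same broth to about 10^5 CFU/mL. Compounds were made up as DMSO stocks and two-fold serially diluted from a final top concentration of 64 µg/mL. Incubation was 37 °C for 24 h. Growth was read as absorbance at 630 nm on a microplate reader. MIC assays were run in triplicate.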

Candida albicans = experiment: Antifungal activity against Candida albicans 7535 after 24 hrs by two-fold serial dilution method; assay type: functional; settings: Candida albicans, 7535, 24 h
Staphylococcus aureus [3] = experiment: Antibacterial activity against methicillin-resistant Staphylococcus aureus CCARM 3167 after 24 hrs by two-fold serial dilution method; assay type: functional; settings: CCARM 3167, 24 h
In short: (§3)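 Broth microdilution MIC. Bacteria grown to mid-log phase in Mueller-Hinton broth, diluted 1000-fold, about 10^5 CFU/mL. Compounds from DMSO stocks, two-fold serial dilution from a final 64 µg/mL. Incubation at 37 °C for 24 h. Growth read as absorbance at 630 nm on a microplate reader. Run in triplicate.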

Escherichia coli [4] = experiment: Antibacterial activity against Escherichia coli CCARM 1356 after 24 hrs by two-fold serial dilution method; assay type: functional; settings: CCARM 1356, 24 h; in short: as §2
Escherichia coli [5] = experiment: Ratio of MBC to MIC for Escherichia coli KCTC 1924; assay type: functional
In short: (§4)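 The ratio divides MBC by MIC for the same strain. MIC comes from two-fold broth microdilution in Mueller-Hinton broth (about 10^5 CFU/mL, 37 °C, 24 h, absorbance at 630 nm). MBC comes from subculturing 5 µL from clear wells onto Mueller-Hinton agar for another 24 h at 37 °C, taken as the lowest concentration with no colonies.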

Staphylococcus aureus [6] = experiment: Antibacterial activity against Staphylococcus aureus KCTC 503 after 24 hrs by two-fold serial dilution method; assay type: functional; settings: KCTC 503, 24 h; in short: as §2
Staphylococcus aureus [7] = experiment: Antibacterial activity against methicillin-resistant Staphylococcus aureus CCARM 3506 after 24 hrs by two-fold serial dilution method; assay type: functional; settings: CCARM 3506, 24 h; in short: as §3
Staphylococcus aureus [8] = experiment: Antibacterial activity against quinolone-resistant Staphylococcus aureus CCARM 3505 after 24 hrs by two-fold serial dilution method; assay type: functional; settings: CCARM 3505, 24 h; in short: as §3
Pseudomonas aeruginosa [9] = experiment: Antibacterial activity against Pseudomonas aeruginosa 2004 after 24 hrs by two-fold serial dilution method; assay type: functional; settings: Pseudomonas aeruginosa, 2004, 24 h; in short: as §2
Staphylococcus aureus [10] = experiment: Antibacterial activity against quinolone-resistant Staphylococcus aureus CCARM 3519 after 24 hrs by two-fold serial dilution method; assay type: functional; settings: CCARM 3519, 24 h; in short: as §3
Escherichia coli [11] = experiment: Antibacterial activity against Escherichia coli KCTC 1924 after 24 hrs by two-fold serial dilution method; assay type: functional; settings: KCTC 1924, 24 h; in short: as §2
Pseudomonas aeruginosa [12] = experiment: Antibacterial activity against Pseudomonas aeruginosa 2742 after 24 hrs by two-fold serial dilution method; assay type: functional; settings: Pseudomonas aeruginosa, 2742, 24 h; in short: as §2
Staphylococcus aureus [13] = experiment: Antibacterial activity against Staphylococcus aureus KCTC 209 after 24 hrs by two-fold serial dilution method; assay type: functional; settings: KCTC 209, 24 h; in short: as §2
Streptococcus mutans [14] = experiment: Antibacterial activity against Streptococcus mutans 3065 after 24 hrs by two-fold serial dilution method; assay type: functional; settings: Streptococcus mutans, 3065, 24 h; in short: as §2
Staphylococcus aureus [15] = experiment: Bactericidal activity against Staphylococcus aureus KCTC 503 after 24 hrs by agar plate method; assay type: functional; settings: KCTC 503, 24 h; in short: as §1
Staphylococcus aureus [16] = experiment: Bactericidal activity against quinolone-resistant Staphylococcus aureus CCARM 3519 after 24 hrs by agar plate method; assay type: functional; settings: CCARM 3519, 24 h; in short: as §1
Escherichia coli [17] = experiment: Bactericidal activity against Escherichia coli KCTC 1924 after 24 hrs by agar plate method; assay type: functional; settings: KCTC 1924, 24 h
In short: (§5)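 Samples of 5 µL from MIC wells with no visible growth were plated onto fresh Mueller-Hinton agar and incubated a further 24 h at 37 °C. MBC is the lowest concentration giving no visible colony growth on the agar. Assays were run in triplicate.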

Staphylococcus aureus [18] = experiment: Ratio of MBC to MIC for Staphylococcus aureus KCTC 503; assay type: functional; in short: as §4
Staphylococcus aureus [19] = experiment: Bactericidal activity against methicillin-resistant Staphylococcus aureus CCARM 3506 after 24 hrs by agar plate method; assay type: functional; settings: CCARM 3506, 24 h; in short: as §1
Streptococcus mutans [20] = experiment: Bactericidal activity against Streptococcus mutans 3065 after 24 hrs by agar plate method; assay type: functional; settings: Streptococcus mutans, 3065, 24 h; in short: as §5
Staphylococcus aureus [21] = experiment: Antibacterial activity against Staphylococcus aureus RN4220 after 24 hrs by two-fold serial dilution method; assay type: functional; settings: RN4220, 24 h; in short: as §3
Staphylococcus aureus [22] = experiment: Bactericidal activity against Staphylococcus aureus RN4220 after 24 hrs by agar plate method; assay type: functional; settings: RN4220, 24 h; in short: as §5
Staphylococcus aureus [23] = experiment: Bactericidal activity against Staphylococcus aureus KCTC 209 after 24 hrs by agar plate method; assay type: functional; settings: KCTC 209, 24 h; in short: as §5

Structure (SMILES)	MBC (Staphylococcus aureus [1])	MBC (Staphylococcus aureus [2])	MIC (Salmonella typhimurium)	MIC (Candida albicans)	MIC (Staphylococcus aureus [3])	MIC (Escherichia coli [4])	MIC (Staphylococcus aureus [6])	MIC (Staphylococcus aureus [7])	MIC (Staphylococcus aureus [8])	MIC (Pseudomonas aeruginosa [9])	MIC (Staphylococcus aureus [10])	MIC (Escherichia coli [11])	MIC (Pseudomonas aeruginosa [12])	MIC (Staphylococcus aureus [13])	MIC (Streptococcus mutans [14])	MBC (Staphylococcus aureus [15])	MBC (Staphylococcus aureus [16])	MBC (Escherichia coli [17])	MIC (Staphylococcus aureus [21])	MBC (Staphylococcus aureus [22])	also measured
O=C(O)[C@H](Cc1ccccc1)N1C(=O)/C(=C/c2ccc(/C=N/n3c(-c4cccc(Br)c4)n[nH]c3=S)cc2)SC1=S	128 µg/mL (≈ 197 µM)	128 µg/mL (≈ 197 µM)	> 128 µg/mL	> 64 µg/mL	32 µg/mL (≈ 49.2 µM)	> 128 µg/mL	64 µg/mL (≈ 98.4 µM)	16 µg/mL (≈ 24.6 µM)	16 µg/mL (≈ 24.6 µM)	> 128 µg/mL	32 µg/mL (≈ 49.2 µM)	64 µg/mL (≈ 98.4 µM)	> 128 µg/mL	> 64 µg/mL	64 µg/mL (≈ 98.4 µM)	128 µg/mL (≈ 197 µM)	256 µg/mL (≈ 393 µM)	64 µg/mL (≈ 98.4 µM)	32 µg/mL (≈ 49.2 µM)	256 µg/mL (≈ 393 µM)	Ratio (Escherichia coli [5]): <=4; Ratio (Staphylococcus aureus [18]): <=4; MBC (Staphylococcus aureus [19]): 64 µg/mL (≈ 98.4 µM); MBC (Streptococcus mutans [20]): > 128 µg/mL
O=C(O)CN1C(=O)/C(=C/c2ccc(/C=N/n3c(-c4ccccc4Br)n[nH]c3=S)cc2)SC1=S	256 µg/mL (≈ 457 µM)		> 128 µg/mL	> 64 µg/mL	64 µg/mL (≈ 114 µM)	> 128 µg/mL	> 64 µg/mL	> 64 µg/mL	> 64 µg/mL	> 128 µg/mL	64 µg/mL (≈ 114 µM)	64 µg/mL (≈ 114 µM)	> 128 µg/mL	> 64 µg/mL	> 64 µg/mL		> 256 µg/mL	256 µg/mL (≈ 457 µM)	64 µg/mL (≈ 114 µM)	> 256 µg/mL	Ratio (Escherichia coli [5]): <=4
O=C(O)CN1C(=O)/C(=C/c2ccc(/C=N/n3c(-c4ccc(F)cc4)n[nH]c3=S)cc2)SC1=S	> 128 µg/mL		> 128 µg/mL	> 64 µg/mL	16 µg/mL (≈ 32 µM)	> 128 µg/mL	> 64 µg/mL	> 64 µg/mL	> 64 µg/mL	> 128 µg/mL	32 µg/mL (≈ 64.1 µM)	> 128 µg/mL	> 128 µg/mL	64 µg/mL (≈ 128 µM)	> 64 µg/mL		> 256 µg/mL		64 µg/mL (≈ 128 µM)	> 256 µg/mL	MBC (Staphylococcus aureus [23]): > 256 µg/mL
O=C1NC(=S)S/C1=C\c1ccc(/C=N/n2c(-c3ccccc3)n[nH]c2=S)cc1	> 256 µg/mL	> 256 µg/mL	> 128 µg/mL	> 64 µg/mL	32 µg/mL (≈ 75.6 µM)	> 128 µg/mL	32 µg/mL (≈ 75.6 µM)	32 µg/mL (≈ 75.6 µM)	32 µg/mL (≈ 75.6 µM)	> 128 µg/mL	32 µg/mL (≈ 75.6 µM)	32 µg/mL (≈ 75.6 µM)	> 128 µg/mL	64 µg/mL (≈ 151 µM)	16 µg/mL (≈ 37.8 µM)	> 256 µg/mL	> 256 µg/mL	128 µg/mL (≈ 302 µM)	32 µg/mL (≈ 75.6 µM)	> 256 µg/mL	MBC (Staphylococcus aureus [23]): > 256 µg/mL; Ratio (Escherichia coli [5]): <=4; MBC (Staphylococcus aureus [19]): > 256 µg/mL; MBC (Streptococcus mutans [20]): > 128 µg/mL
O=C1NC(=S)S/C1=C\c1ccc(/C=N/n2c(-c3ccccc3Cl)n[nH]c2=S)cc1	> 128 µg/mL	> 128 µg/mL	> 128 µg/mL	> 64 µg/mL	16 µg/mL (≈ 34.9 µM)	> 128 µg/mL	16 µg/mL (≈ 34.9 µM)	16 µg/mL (≈ 34.9 µM)	16 µg/mL (≈ 34.9 µM)	> 128 µg/mL	16 µg/mL (≈ 34.9 µM)	16 µg/mL (≈ 34.9 µM)	> 128 µg/mL	64 µg/mL (≈ 140 µM)	16 µg/mL (≈ 34.9 µM)	> 256 µg/mL	> 128 µg/mL	> 128 µg/mL	32 µg/mL (≈ 69.9 µM)	> 256 µg/mL	MBC (Staphylococcus aureus [23]): > 256 µg/mL; MBC (Staphylococcus aureus [19]): > 128 µg/mL; MBC (Streptococcus mutans [20]): > 128 µg/mL
O=C1NC(=S)S/C1=C\c1ccc(/C=N/n2c(-c3ccccc3Br)n[nH]c2=S)cc1	> 128 µg/mL	> 128 µg/mL	> 128 µg/mL	> 64 µg/mL	16 µg/mL (≈ 31.8 µM)	> 128 µg/mL	16 µg/mL (≈ 31.8 µM)	16 µg/mL (≈ 31.8 µM)	16 µg/mL (≈ 31.8 µM)	> 128 µg/mL	16 µg/mL (≈ 31.8 µM)	16 µg/mL (≈ 31.8 µM)	> 128 µg/mL	64 µg/mL (≈ 127 µM)	16 µg/mL (≈ 31.8 µM)	> 128 µg/mL	> 128 µg/mL	> 128 µg/mL	16 µg/mL (≈ 31.8 µM)	128 µg/mL (≈ 255 µM)	MBC (Staphylococcus aureus [23]): > 256 µg/mL; MBC (Staphylococcus aureus [19]): > 128 µg/mL; MBC (Streptococcus mutans [20]): > 128 µg/mL
